GSTO1 inh: inhibitors of recombinant GSTO1, primary screen, counter-screen for RBBP9 inhibitor project, biochemical, fluorescence polarization; Glutathione S-transferase omega-1 (Homo sapiens), P78417; activity-based probe fluorescence polarization; inhibition, % at 5.96 µM; actives 1.1% (n = 300,000);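 active = inhibition above the campaign mean inhibition plus 3 SD, cut at about 35% in these data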;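 note: 0% = GSTO1-1 with DMSO and 100% = wells lacking GSTO1-1 enzyme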
Target sequence (P78417 whole entry, looked up): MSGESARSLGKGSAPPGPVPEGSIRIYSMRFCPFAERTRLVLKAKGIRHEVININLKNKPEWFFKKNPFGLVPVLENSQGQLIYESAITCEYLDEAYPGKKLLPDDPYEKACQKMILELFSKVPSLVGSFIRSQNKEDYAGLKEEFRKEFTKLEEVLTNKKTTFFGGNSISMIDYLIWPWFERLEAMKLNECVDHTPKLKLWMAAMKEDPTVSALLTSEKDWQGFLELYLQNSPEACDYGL
Apaf1 inhib: inhibitors of human Apaf-1 apoptosome, primary screen, biochemical, DEVD-Rh110 fluorescence, uHTS; reconstituted apoptosome caspase-3 activity; actives 0.71% (n = 330,000); inhibition, % at 20 µM; Apoptotic protease-activating factor 1 (Homo sapiens), O14727; active = inhibition of at least 40% at 20 µM;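 note: plate controls were DMSO wells for no effect and DEVD-CHO caspase inhibitor wells for full effect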
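Material: reconstituted apoptosome with Apaf-1, cytochrome c, caspase-9, procaspase-3, dATP. Technique: Rh110 fluorescence intensity. Buffer or medium: pH 7.5 Hepes buffer with CHAPS, BSA, DTT. Times: 30 min plus 50 min, RT.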
TDP2 inh: human TDP2 enzyme inhibitors, primary screen, biochemical, epi absorbance, recombinant enzyme | Tyrosyl-DNA phosphodiesterase 2 (Homo sapiens), O95551 | AID 720702, 2013 | actives 0.34% (n = 370,000) | T5PNP hydrolysis, p-nitrophenol absorbance 415 nm | inhibition, % at 12.8 µM;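 active = inhibition above the mean of all tested compounds plus 3 SD, set per campaign, cut at about 25% in these data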;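 note: 0% = DMSO with enzyme and 100% = buffer with substrate but no TDP2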
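Evaluation: % inhibition relative to enzyme-containing and enzyme-free wells. Material: recombinant human TDP2. Benchmarks: enzyme-free and DMSO wells. Timing: enzyme reaction with compound for 2 h at 37 °C. Compound dosing: 12.8 µM only. Measured by: p-Nitrophenol epi absorbance. Reagent: T5PNP substrate at 5 mM, a TopII-DNA adduct mimic. Replication: single well per compound.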
PRMT1 inh: PRMT1 methyltransferase inhibitors, primary screen, biochemical, fluorescence polarization; inhibition, % at 2.79 µM; recombinant PRMT1, activity-based probe fluorescence polarization; actives 1.3% (n = 370,000); Protein arginine N-methyltransferase 1 (Homo sapiens), Q99873;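 active = inhibition above about 21% made by adding two undisclosed values, limit read from the data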
Target sequence (Q99873 whole entry, looked up): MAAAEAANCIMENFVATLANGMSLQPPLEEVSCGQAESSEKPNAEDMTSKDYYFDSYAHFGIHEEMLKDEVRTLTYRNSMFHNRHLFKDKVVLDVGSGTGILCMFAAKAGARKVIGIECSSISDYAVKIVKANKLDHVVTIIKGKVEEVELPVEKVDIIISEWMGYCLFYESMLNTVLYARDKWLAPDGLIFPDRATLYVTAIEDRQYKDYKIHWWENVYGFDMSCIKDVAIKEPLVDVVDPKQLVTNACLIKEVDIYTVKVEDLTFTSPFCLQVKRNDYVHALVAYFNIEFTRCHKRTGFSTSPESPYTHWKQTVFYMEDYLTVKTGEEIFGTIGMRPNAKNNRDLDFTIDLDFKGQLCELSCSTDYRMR
PAD4 FP inh: human PAD4 inhibitors, primary screen, biochemical, fluorescence polarization, 1536-well format; Protein-arginine deiminase type-4 (Homo sapiens), Q9UM07; recombinant PAD4, RCA probe fluorescence polarization; inhibition, % at 6.36 µM; actives 0.41% (n = 330,000);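 active = percent inhibition above a cutoff equal to the mean of all tested compounds plus 3 SD, cut at about 15% in these data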;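 note: 0% = PAD4 with RCA probe and DMSO and 100% = probe without PAD4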
PRMT1 confirm: PRMT1 methyltransferase inhibitors, confirmation, biochemical, fluorescence polarization, triplicate; inhibition, % at 2.79 µM; shares compounds with PRMT1 inh; actives 42% (n = 3,300); recombinant His-PRMT1, activity-based probe fluorescence polarization; AID 687036, 2013;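 active = mean inhibition across replicates above the hit cutoff derived for the earlier primary screen, cut at about 22% in these data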
An asterisk follows results filed as active; x = not tested or not shown; ! = not active in a repeat. An excerpt weighted towards active compounds, which were near 2.6% of everything screened.

SMILES	GSTO1 inh	Apaf1 inhib	TDP2 inh	PRMT1 inh	PAD4 FP inh	PRMT1 confirm
CC1(C)CC(=O)C(C=Nc2cccnc2/N=C/C2=C(O)CC(C)(C)CC2=O)=C(O)C1	1	4	11	25*	-2	-2
O=C(NCc1ccccc1)NC(=O)c1ccc(Cl)cc1	1	-8	14	2	-6	x
CCN(CC)c1ccc(/C=C(\C#N)c2ccccn2)cc1	-11	16	x	x	1	x
COc1ccc(Cn2ccc3ccc(-c4ccc5ccn(C(=O)c6ccccc6C)c5c4)cc32)cc1	x	x	4	1	x	x
CCN(CC)C(=O)CC[C@@H]1CC[C@]2(CCCN(Cc3ccc(Cl)cc3)C2)O1	x	x	-4	2	x	x
O=[N+]([O-])c1cccc(-c2ccc(CN3CCN(c4ccccc4)CC3)o2)c1	0	13	-13	6	-2	x
CCCCCn1nnnc1C1(C)CCSCC(=O)N1Cc1ccco1 (centres undefined)	x	x	-4	1	x	x
Cc1nc2nc(C)c(NS(=O)(=O)c3ccc(C4CCCCC4)cc3)c(=O)n2[nH]1	-3	1	8	3	-1	x
O=C(CN1C(=O)CC(c2ccco2)Sc2ccccc21)NCc1ccc2c(c1)OCO2 (centres undefined)	0	6	x	x	2	x
Fc1ccc(CSc2ccc(-c3ccco3)nn2)cc1	4	4	-20	54*	-1	-1
Cc1ccc2nc(N(CCCN(C)C)C(=O)c3ccc4ncsc4c3)sc2c1	-2	9	-1	28*	1	10
O=C1CC(NNc2ccccc2)C(=O)N1c1ccccc1 (centres undefined)	2	-2	-5	1	-5	x
Cc1ccc(C2CC2c2n[nH]c(=S)n2-c2cccc(C)c2)cc1 (centres undefined)	-5	21	-7	26*	-6	17
CN(C)c1ccc(C(=S)N2CCN(Cc3ccccc3)CC2)cc1	-3	10	7	55*	0	64*
CC1CCCN(C(=O)c2cccc(S(=O)(=O)NCc3ccccc3)c2)C1 (centres undefined)	x	x	-4	-2	x	x
COc1cc(OC)cc(C(=O)/C=C2\Sc3ccccc3N2C)c1	-1	2	9	0	-2	x
CC(C)(C)OC(=O)NCCc1nc(NC(=O)OCc2ccccc2)sc1C(=O)O	x	x	1	1	x	x
C/C=C\C=C\C(=O)N1CC2(CC(c3cccc(NC(=O)COc4ccc(Cl)cc4)c3)=NO2)C[C@H]1C(N)=O (some centres undefined)	-5	23	-12	63*	-2	22*
CC(=O)CC(=O)O[C@@H]1C=C[C@H](NC(=O)OC(C)(C)C)C1	x	x	5	-1	x	x
COc1cc(OC)nc(Nc2nc(C(N)Cc3ccc(C(F)(F)F)cc3)cs2)n1 (centres undefined)	x	x	-5	0	x	x
O=c1[nH]c(-[n+]2ccc3ccccc3c2)c(/C=N/N=C(\[O-])c2ccccc2)s1	11	19	13	54*	0	1
Cc1ccc(-c2n[nH]c(=S)n2/N=C/c2cccs2)cc1	10	18	-12	32*	5	8
O=C1CC(N2CCC(O)CC2)C(=O)N1c1ccc(Br)cc1 (centres undefined)	5	-4	-5	57*	2	2
O=c1[nH]c(C2CCN(S(=O)(=O)c3ccccc3F)CC2)nc2c1nnn2Cc1ccc(F)cc1	29	21	11	3	2	x
Cc1cc(N2CCN(C(=O)OC(C)(C)C)C[C@H]2C)ccc1N1CC[C@@H](O)C1	x	x	0	61*	x	11
SMILES	GSTO1 inh	Apaf1 inhib	TDP2 inh	PRMT1 inh	PAD4 FP inh	PRMT1 confirm
Cn1c(=O)c(=O)n(C)c2cc(N3CCOCC3)c(NS(=O)(=O)c3ccc([N+](=O)[O-])cc3)cc21	3	3	-9	25*	-2	15
CC(=C/C(=O)O)/C=C/c1ccc(Cl)o1	10	3	-3	10	4	x
Cc1cc(=O)oc2cc(OCC(=O)OCC(=O)NCCc3ccccc3)ccc12	-1	2	3	27*!	-7	-2
O=C(N/N=C/C=C/c1ccco1)/C(=C/c1ccccc1)NC(=O)c1ccccc1	6	9	-19	30*	-7	16
Nc1ncc(N=Nc2cc(C(=O)O)ccc2Cl)s1	-14	11	13	26*	-14	29*
O=C1C=C(C2CCCCC2)C(=O)c2ccccc21	x	x	8	31*	x	4
CC1(C)CCC[C@]2(C)C(CS(=O)c3ccccc3)=C(C=O)CC[C@@H]12 (some centres undefined)	-6	9	-9	1	6	x
CCC1(O)C(=O)OCc2c1cc1n(c2=O)Cc2cc3cc(O)ccc3nc2-1 (centres undefined)	x	x	10	28*	x	31*
CCCCC1=CC2=CC(=O)C(C)(OC(=O)CC)C(=O)C2=CN1CCc1ccccn1 (centres undefined)	10	10	15	5	-8	x
Cc1ccc(O)c(NC(=O)C2=CC(c3ccco3)=NS(=O)(=O)N2C)c1	10	-7	-3	97*	-2	-1
Cc1nc2cc(-c3ccsc3-n3c(C)ccc3C)[nH]n2c(=O)c1Cl	9	-2	3	25*	-5	9
NS(=O)(=O)c1ccc(CCNC(=O)c2cc(-c3ccco3)nc3ccccc23)cc1	x	-21	-11	51*	0	6
CCOC(=O)c1ccc(NC(=O)c2nc(S(=O)(=O)Cc3ccccc3)ncc2Cl)cc1	-21	8	1	6	1	x
O=C1/C(=C\c2cccnc2)Sc2ccccc21	22	19	-1	31*	6	4
CCCN1C(=O)c2[nH]nc(-c3ccccc3)c2C1c1ccc(C)cc1 (centres undefined)	x	x	2	0	x	x
COc1ccc(CCN2C(=O)C=CC2=O)cc1OC	x	x	1	89*	x	84*
O=C(NCC1CCCO1)c1cc(-c2ccco2)nc2ccccc12 (centres undefined)	-7	12	-8	73*	-3	6
Nn1c(SCc2cccc3ccccc23)nnc1-c1cc(-c2ccc(F)cc2)n[nH]1	x	x	-2	-1	x	x
COc1cccc(/C=N/Nc2cc(Cl)nc(C)n2)c1O	28	5	10	0	2	x
CCOC(=O)C1=NOC(C(=O)Nc2cc(C)cc(C)c2)(C(=O)C2CC2)C1 (centres undefined)	x	x	7	1	x	x
Cc1ccc(NS(=O)(=O)c2ccc3c(c2)n(C)c(=O)n3C)cc1C	32	-1	-21	25*	-6	8
Cc1ccc(C)c(S(=O)(=O)NCc2ccc(C(=O)N3CCN(C)CC3)cc2)c1	-4	-1	5	0	-3	x
